Active and inactive are the calls of the source. The rule behind the calls is not given here.
Assays:
Rattus norvegicus [1] = experiment: Effect on spontaneous pain in Sprague-Dawley rat SNL model assessed as duration of paw withdrawal at 100 mg/kg, ip after 0.5 hr; type: functional; conditions: route intraperitoneal
Procedure, shortened: (§1)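 Rats underwent left L5 spinal nerve ligation (Kim and Chung) under i.p. pentobarbital (65 mg/kg). Spontaneous pain is recorded for 5 min after 10 min acclimatization, as cumulative duration the ipsilateral paw is lifted, excluding locomotor lifts. Dosing is 100 mg/kg i.p. in 30% v/v PEG 400/water, with testing at 0.5–2.5 h. Four rats, mean ± SEM versus predrug, one-way ANOVA with Bonferroni.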

Rattus norvegicus [2] = experiment: Anti-cold allodynia effect in Sprague-Dawley rat SNL model assessed as duration of paw withdrawal 100 mg/kg, ip after 1 hrs; type: functional; conditions: route intraperitoneal
Procedure, shortened: (§2)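 Left L5 spinal nerve ligation under pentobarbital (65 mg/kg i.p.). Allodynic rats dosed i.p. 100 mg/kg, vehicle 30% v/v PEG 400 in water. Acetone (100-200 µL) misted onto midplantar affected paw after 10 min acclimatization; paw withdrawal duration, mean of three samples at least 3 min apart; n = 4 rats.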

Rattus norvegicus [3] = experiment: Anti-cold allodynia effect in Sprague-Dawley rat SNL model assessed as duration of paw withdrawal 100 mg/kg, ip after 1.5 hrs; type: functional; conditions: route intraperitoneal; procedure, shortened: as §2
Rattus norvegicus [4] = experiment: Anti-cold allodynia effect in Sprague-Dawley rat SNL model assessed as duration of paw withdrawal 100 mg/kg, ip after 2.5 hrs; type: functional; conditions: route intraperitoneal; procedure, shortened: as §2
Rattus norvegicus [5] = experiment: Anti-dynamic allodynia effect in Sprague-Dawley rat SNL model assessed as latency to paw withdrawal 100 mg/kg, ip after 2 hrs; type: functional; conditions: route intraperitoneal
Procedure, shortened: (§3)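 Left L5 spinal nerve ligation rats, tested preoperatively and 9 days postoperatively, then given 100 mg/kg i.p. (vehicle 30% v/v PEG 400 in water). After 10 min acclimatization, plantar surface of affected paw stroked mildly with a cotton-bud; paw lift response recorded. n = 4; retested 0.5-2.5 h post-dose.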

Rattus norvegicus [6] = experiment: Anti-cold allodynia effect in Sprague-Dawley rat CCI model assessed as duration of paw withdrawal 100 mg/kg, ip after 2.5 hr; type: functional; conditions: route intraperitoneal
Procedure, shortened: (§4)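 CCI by sciatic nerve ligation under pentobarbital (65 mg/kg i.p.). Rats tested at baseline and 9 days post-surgery; those with allodynia dosed i.p. 100 mg/kg, vehicle 30% v/v PEG 400 in water. Acetone (100-200 µL) misted on midplantar affected paw; withdrawal duration recorded, three samples averaged, at least 3 min apart; n = 4.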

Rattus norvegicus [7] = experiment: Anti-cold allodynia effect in Sprague-Dawley rat SNL model assessed as duration of paw withdrawal 100 mg/kg, ip after 0.5 hr; type: functional; conditions: route intraperitoneal; procedure, shortened: as §2
Rattus norvegicus [8] = experiment: Anti-cold allodynia effect in Sprague-Dawley rat CCI model assessed as duration of paw withdrawal 100 mg/kg, ip after 1 hr; type: functional; conditions: route intraperitoneal; procedure, shortened: as §4
Rattus norvegicus [9] = experiment: Anti-cold allodynia effect in Sprague-Dawley rat CCI model assessed as duration of paw withdrawal 100 mg/kg, ip after 2 hr; type: functional; conditions: route intraperitoneal; procedure, shortened: as §4
Rattus norvegicus [10] = experiment: Effect on spontaneous pain in Sprague-Dawley rat SNL model assessed as duration of paw withdrawal at 100 mg/kg, ip after 1.5 hrs; type: functional; conditions: route intraperitoneal; procedure, shortened: as §1
Rattus norvegicus [11] = experiment: Anti-dynamic allodynia effect in Sprague-Dawley rat SNL model assessed as latency to paw withdrawal 100 mg/kg, ip after 1 hr; type: functional; conditions: route intraperitoneal; procedure, shortened: as §3
Rattus norvegicus [12] = experiment: Antihyperalgesic effects in Sprague-Dawley rat SNL model assessed as duration of paw withdrawal at 100 mg/kg, ip after 2 hrs, ip; type: functional; conditions: route intraperitoneal
Procedure, shortened: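 L5 SNL rats (n = 4), dosed 100 mg/kg i.p. (vehicle 30% v/v PEG 400 in water). Pin-prick to midplantar ipsilateral left hindpaw; withdrawal duration, mean of three responses; ≥2 s defined abnormal. Mean ± SEM; one-way ANOVA with Bonferroni versus predrug.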

Rattus norvegicus [13] = experiment: Anti-cold allodynia effect in Sprague-Dawley rat SNL model assessed as duration of paw withdrawal 100 mg/kg, ip after 2 hrs; type: functional; conditions: route intraperitoneal; procedure, shortened: as §2
Rattus norvegicus [14] = experiment: Effect on spontaneous pain in Sprague-Dawley rat SNL model assessed as duration of paw withdrawal at 100 mg/kg, ip after 2 hrs; type: functional; conditions: route intraperitoneal; procedure, shortened: as §1
Rattus norvegicus [15] = experiment: Anti-cold allodynia effect in Sprague-Dawley rat CCI model assessed as duration of paw withdrawal at 100 mg/kg, ip after 0.5 hr; type: functional; conditions: route intraperitoneal; procedure, shortened: as §4
Mus musculus [16] = experiment: Anticonvulsant activity in Swiss Albino mouse at 300 mg/kg, ip after 4 hrs by scSTY test; type: functional, organism-based; set-up: dose 300 mg/kg
Procedure, shortened: (§5)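 Mice (Swiss, 20-25 g) given i.p. doses of 30, 100 and 300 mg/kg under ADD program protocols, three per group, examined at 0.5 and 4 h in MES, scPTZ, scSTY or scPIC seizure tests. Value is the minimum dose protecting half or more of the mice.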

Mus musculus [17] = experiment: Analgesic activity in Swiss Albino mouse assessed as number of acetic acid-induced writhing per 30 min after 100 mg/kg, ip; type: functional; conditions: route intraperitoneal
Procedure, shortened: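 Mice in groups of six dosed i.p. at 100 mg/kg, controls receiving 30% v/v PEG 400 in water. Writhing induced by i.p. 0.1 mL of 3% v/v acetic acid 1 h after drug. Writhes (abdominal stretch with at least one hind limb extended) counted over 30 min; % inhibition calculated. Mean ± SEM, Student's t test.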

Mus musculus [18] = experiment: Anticonvulsant activity in Swiss Albino mouse at 300 mg/kg, ip after 0.5 hr by scSTY test; type: functional, organism-based; set-up: dose 300 mg/kg; procedure, shortened: as §5
Mus musculus [19] = experiment: Neurotoxicity in Swiss Albino mouse at 300 mg/kg, ip after 0.5 hr by rotarod test; type: functional, organism-based; set-up: dose 300 mg/kg
Procedure, shortened: (§6)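 Swiss mice (20-25 g) are trained on an accelerating rotorod (10 rpm, 3.2 cm rod), then injected i.p. at 30, 100 or 300 mg/kg, with three per group. Neurotoxicity means failure to keep equilibrium for at least 1 min in each of three trials, checked at 0.5 and 4 h. The value reported is the minimum dose affecting half or more of the mice.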

Mus musculus [20] = experiment: Anticonvulsant activity in Swiss Albino mouse at 30 mg/kg, ip after 0.5 hr by scPIC test; type: functional, organism-based; set-up: dose 30 mg/kg; procedure, shortened: as §5
Mus musculus [21] = experiment: Anticonvulsant activity in Swiss Albino mouse at 100 mg/kg, ip after 4 hrs by scPIC test; type: functional, organism-based; set-up: dose 100 mg/kg; procedure, shortened: as §5
Mus musculus [22] = experiment: Neurotoxicity in Swiss Albino mouse at 300 mg/kg, ip after 4 hrs by rotarod test; type: functional, organism-based; set-up: dose 300 mg/kg; procedure, shortened: as §6
Mus musculus [23] = experiment: Anticonvulsant activity in Swiss Albino mouse at 300 mg/kg, ip after 4 hrs by MES test; type: functional, organism-based; set-up: dose 300 mg/kg; procedure, shortened: as §5
Mus musculus [24] = experiment: Anticonvulsant activity in Swiss Albino mouse at 300 mg/kg, ip after 0.5 hr by MES test; type: functional, organism-based; set-up: dose 300 mg/kg; procedure, shortened: as §5
Mus musculus [25] = experiment: Anticonvulsant activity in Swiss Albino mouse at 300 mg/kg, ip after 0.5 hr by scPTZ test; type: functional, organism-based; set-up: dose 300 mg/kg; procedure, shortened: as §5
Mus musculus [26] = experiment: Anticonvulsant activity in Swiss Albino mouse at 30 mg/kg, ip after 0.5 hr by scSTY test; type: functional, organism-based; set-up: dose 30 mg/kg; procedure, shortened: as §5
Mus musculus [27] = experiment: Anticonvulsant activity in Swiss Albino mouse at 30 mg/kg, ip after 4 hrs by scSTY test; type: functional, organism-based; set-up: dose 30 mg/kg; procedure, shortened: as §5
Mus musculus [28] = experiment: Anticonvulsant activity in Swiss Albino mouse at 30 mg/kg, ip after 4 hrs by scPIC test; type: functional, organism-based; set-up: dose 30 mg/kg; procedure, shortened: as §5
Mus musculus [29] = experiment: Anticonvulsant activity in Swiss Albino mouse at 300 mg/kg, ip after 4 hrs by scPIC test; type: functional, organism-based; set-up: dose 300 mg/kg; procedure, shortened: as §5
Mus musculus [30] = experiment: Neurotoxicity in Swiss Albino mouse at 100 mg/kg, ip after 0.5 hr by rotarod test; type: functional, organism-based; set-up: dose 100 mg/kg; procedure, shortened: as §6

Structure (SMILES) | Activity (Rattus norvegicus [1]) | Activity (Rattus norvegicus [2]) | Activity (Rattus norvegicus [3]) | Activity (Rattus norvegicus [4]) | Activity (Rattus norvegicus [5]) | Activity (Rattus norvegicus [6]) | Activity (Rattus norvegicus [7]) | Activity (Rattus norvegicus [8]) | Activity (Rattus norvegicus [9]) | Activity (Rattus norvegicus [10]) | Activity (Rattus norvegicus [11]) | Activity (Rattus norvegicus [12]) | Activity (Rattus norvegicus [13]) | Activity (Rattus norvegicus [14]) | Activity (Rattus norvegicus [15]) | Activity (Mus musculus [17]) | Activity (Mus musculus [22]) | Activity (Mus musculus [23]) | Activity (Mus musculus [24]) | Activity (Mus musculus [25]) | also measured
NCC1(CC(=O)O)CCCCC1 [GABAPENTIN] | 29.7 s | 9 s | 7.8 s | 6.9 s | 6.6 s | 7.2 s | 16.7 s | 10 s | 7.5 s | 10.2 s | 4.6 s | 9.9 s | 7.6 s | 9.1 s | 26.8 s |  |  |  |  |  | 
CN(C)c1ccc(/C=N/NC(=O)NCCCC(=O)O)cc1 | 12.4 s |  |  |  | 2.9 s | 18.1 s |  | 19.7 s | 17.9 s | 16.4 s | 8.8 s | 4.4 s |  | 29.2 s | 28.1 s | 13 | inactive | inactive | inactive | inactive | Activity (Mus musculus [16]): inactive; Activity (Mus musculus [18]): inactive; Activity (Mus musculus [19]): inactive; Activity (Mus musculus [20]): Active; Activity (Mus musculus [21]): Active
O=C(O)CCCNC(=O)N/N=C/c1ccccc1O |  | 27.3 s | 26 s | 28.5 s | 11.8 s | 12.2 s | 22.2 s | 15.8 s | 13.7 s |  | 14.3 s |  | 25.4 s |  | 31.3 s | 19 | Active | inactive | inactive | inactive | Activity (Mus musculus [26]): Active; Activity (Mus musculus [27]): Active; Activity (Mus musculus [19]): inactive; Activity (Mus musculus [20]): Active; Activity (Mus musculus [28]): Active
NC(=O)N1c2ccccc2C=Cc2ccccc21 [CARBAMAZEPINE] | 14.6 s | 11.8 s | 7.9 s | 20.6 s | 1.9 s | 21.8 s | 13.5 s | 10.6 s | 27.8 s | 22.3 s | 13.4 s | 5.5 s | 19.4 s | 85.4 s | 12.8 s |  |  |  |  |  | 
Nc1nnc(-c2cccc(Cl)c2Cl)c(N)n1 [LAMOTRIGINE] | 15.6 s | 9.2 s | 21.8 s | 18.4 s | 0.7 s | 23.7 s | 19.2 s | 33.6 s | 29.9 s | 2.6 s | 1.6 s | 6.4 s | 17.3 s | 22.9 s | 53.7 s |  |  |  |  |  | 
O=C(O)CCCNC(=O)N/N=C1\C(=O)Nc2ccccc21 | 1.2 s | 16.3 s | 22.6 s | 41.2 s |  |  | 11 s |  |  | 0.9 s |  | 19.7 s | 17.1 s | 0.7 s |  | 47.3 | Active | Active | Active | Active | Activity (Mus musculus [29]): Active; Activity (Mus musculus [16]): inactive; Activity (Mus musculus [18]): inactive; Activity (Mus musculus [30]): Active

— ChEMBL document CHEMBL1139875, “Discovery of 4-aminobutyric acid derivatives possessing anticonvulsant and antinociceptive activities: a hybrid pharmacophore approach” (2007)
